Data taken from publication PMC5026420 (Science Advances, 2016).
Positions count from the first letter of the chain named. Like-named read-outs stand apart in the source and are kept apart here.

How the values were obtained:
CckA_ΔTM [1] = molecular target: T1, CckA_ΔTM (Caulobacter vibrioides, UniProt Q9X688); experiment: CckA phosphorylation assay by autoradiography; format: biochemical, Caulobacter crescentus; conditions: for net CckA_ΔTM~P after addition of effector: ADP or c-di-GMP added after 30 min of incubation with 500 μM ATP
T1 sequence (Q9X688 72-691): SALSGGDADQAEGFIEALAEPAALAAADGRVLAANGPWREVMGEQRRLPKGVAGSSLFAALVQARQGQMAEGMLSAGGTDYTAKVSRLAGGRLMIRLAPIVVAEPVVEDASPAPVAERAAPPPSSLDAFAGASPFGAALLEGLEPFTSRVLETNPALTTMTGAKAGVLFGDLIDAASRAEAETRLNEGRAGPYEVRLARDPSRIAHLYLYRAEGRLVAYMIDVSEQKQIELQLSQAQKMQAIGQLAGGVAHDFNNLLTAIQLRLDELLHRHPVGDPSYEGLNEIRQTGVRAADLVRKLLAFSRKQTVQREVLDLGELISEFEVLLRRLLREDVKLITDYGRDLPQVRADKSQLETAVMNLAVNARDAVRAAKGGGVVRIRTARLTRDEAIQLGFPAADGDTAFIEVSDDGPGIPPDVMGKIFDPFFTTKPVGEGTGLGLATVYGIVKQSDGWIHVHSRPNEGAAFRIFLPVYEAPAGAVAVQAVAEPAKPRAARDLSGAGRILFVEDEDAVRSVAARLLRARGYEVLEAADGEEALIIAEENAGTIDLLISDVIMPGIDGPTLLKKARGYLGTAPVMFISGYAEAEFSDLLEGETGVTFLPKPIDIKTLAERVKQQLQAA
Procedure, shortened: (§1)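 MBP-tagged CckA_ΔTM (residues S72–A691) or its point mutants are incubated at room temperature with 500 μM ATP plus 5 μCi γ32P-ATP. Further nucleotides are added at set times. Where applicable, ATP is converted to ADP with 1.5 U hexokinase and 5 mM D-glucose. Reactions are stopped in SDS sample buffer and run on 10% SDS gels. Wet gels are exposed to a phosphor screen (0.5–3 h) and scanned.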

CckA_ΔTM [2] = molecular target: T1, CckA_ΔTM; experiment: Global fit of kinetic model to CckA_ΔTM phosphorylation progress curves; format: biochemical, Caulobacter crescentus; conditions: simulations; rate with which the data can be fit
Procedure, shortened: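 Progress curves of net CckA_ΔTM~P come from radiolabelled ATP reactions, with ADP or c-di-GMP added to aliquots after 30 min. The curves were globally fitted to a kinetic model using standard first- and second-order reaction kinetics, set up as a system of coupled ordinary differential equations. Rate parameters such as kr are taken from that global fit.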

CckA_CA = molecular target: T2, CckA_CA (Caulobacter vibrioides, UniProt Q9X688); experiment: ITC ligand binding to CckA_CA; set-up: species or system Caulobacter crescentus
T2 sequence (Q9X688 379-545): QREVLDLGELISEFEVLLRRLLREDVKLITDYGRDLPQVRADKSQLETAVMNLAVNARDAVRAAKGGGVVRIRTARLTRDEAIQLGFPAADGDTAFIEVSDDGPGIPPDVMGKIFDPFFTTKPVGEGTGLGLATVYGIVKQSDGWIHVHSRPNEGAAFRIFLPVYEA
Procedure, shortened: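 Protein was expressed in E. coli Rosetta (DE3), induced with 0.1 mM IPTG at 22°C, and purified by Ni-NTA then gel filtration (30 mM Tris-HCl pH 7.5, 100 mM NaCl, 5 mM MgCl2). Isothermal titration calorimetry was run at 25 or 12°C, stirring 300 rpm, 200 s preinjection delay, 250 s recording interval. Data were fitted to a single-site model, refitted with N fixed at 1.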

CckA_ΔTM G318A = molecular target: T3, CckA_ΔTM G318A (Caulobacter vibrioides, UniProt Q9X688, G318A); experiment: CckA phosphorylation assay by autoradiography, G318A; format: biochemical, Caulobacter crescentus; conditions: 15 min of ATP incubation, 75 μM c-di-GMP
T3 sequence (Q9X688 72-691 G318A): T1 sequence (Q9X688 72-691) with G247A
Procedure, shortened: as §1

CckA_ΔTM G515D = molecular target: T4, CckA_ΔTM G515D (Caulobacter vibrioides, UniProt Q9X688, G515D); experiment: CckA phosphorylation assay by autoradiography, G515D; format: biochemical, Caulobacter crescentus; conditions: 15 min of ATP incubation, 75 μM c-di-GMP
T4 sequence (Q9X688 72-691 G515D): T1 sequence (Q9X688 72-691) with G444D
Procedure, shortened: as §1

CckA_ΔTM Y514D = conditions: cited from earlier work
CckA_ΔTM W523A = conditions: cited from earlier work
CckA_ΔTM F539A = conditions: cited from earlier work

Row | Structure (SMILES) | net CckA_ΔTM~P after addition of effector (CckA_ΔTM [1]) | rate of debinding (kr) (CckA_ΔTM [2]) | Kd (CckA_CA; read-out: Kd, AMPPNP binding, - c-di-GMP, 12°C) | Kd (CckA_CA; read-out: Kd, c-di-GMP binding, Fig. 3C (in the presence of 5 mM ADP or AMPPNP)) | net CckA phosphorylation with effector present throughout (CckA_ΔTM [1]; 15 min of ATP incubation, 75 μM c-di-GMP) | response of net phosphorylation to c-di-GMP (CckA_ΔTM G318A) | response of net phosphorylation to c-di-GMP (in vitro phenotype) (CckA_ΔTM G515D) | c-di-GMP binding in UV-cross-linking experiments (CckA_ΔTM Y514D) | c-di-GMP binding in UV-cross-linking experiments (CckA_ΔTM W523A) | c-di-GMP binding in UV-cross-linking experiments (CckA_ΔTM F539A)
1 | Nc1ncnc2c1ncn2[C@@H]1O[C@H](COP(=O)(O)OP(=O)(O)O)[C@@H](O)[C@H]1O [ADP, adenosine diphosphate] | dose-dependent boost in dephosphorylation | 10^−2 to 10^−3 s^−1 | – | – | – | – | – | – | – | –
2 | Nc1ncnc2c1ncn2[C@@H]1O[C@H](COP(=O)(O)OP(=O)(O)NP(=O)(O)O)[C@@H](O)[C@H]1O [AMPPNP] | – | – | ~10 µM | – | – | – | – | – | – | –
3 | Nc1nc2c(ncn2[C@@H]2O[C@@H]3COP(=O)(O)O[C@H]4[C@@H](O)[C@H](n5cnc6c(=O)[nH]c(N)nc65)O[C@@H]4COP(=O)(O)O[C@H]3[C@H]2O)c(=O)[nH]1 [c-di-GMP, cyclic di–guanosine monophosphate] | efficiently and rapidly dephosphorylated | – | – | ~20 µM | effectively blocked | virtually no response | identical to that of G318A | lack of c-di-GMP binding | lack of c-di-GMP binding | lack of c-di-GMP binding
